Activity calls are given as the source filed them. The calls are words filed in the database; no cut-off is given here. Peptide text beside a SMILES is read from it. * marks the point of attachment. Cbz = O=C(OCc1ccccc1)*
How the values were obtained:
[1] = system: Hepa-1c1c7; assay: Increase of Nrf2 protein level in mouse Hepa-1c1c7 cells at 10 uM for 6 hrs Western blotting relative to control; format: functional, cell-based
Outline: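 Hepa1c1c7 cells exposed to compound at 10 µM for 6 h, with MG132 (25 µM) as reference. Lysates made in digitonin/EDTA with protease inhibitors; 50 µg protein run on 15% SDS-PAGE, blotted to nitrocellulose and probed for Nrf2 with β-actin loading control. Bands quantified by densitometry against untreated control, 3 experiments, independent t-test.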

[2] = Transcriptional activation of Nrf2/ARE signaling pathway in mouse Hepa-1c1c7 cells assessed as increase in cellular GSH level at 10 uM after 24 hrs by Ellman's method; format: functional, cell-based
Outline: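 Hepa1c1c7 cells at 10⁶/plate grown 24 h, then given compound at 10 µM final for 24 h. Pellets extracted with 3% sulfosalicylic acid. Total GSH measured by DTNB recycling (0.6 mM DTNB, 0.2 mM NADPH, GSH reductase) as ΔA412 over 5 min against a GSH standard curve. Values normalized to Bradford protein from a parallel plate; mean ± SEM, n = 3.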

[3] = system: Hepa-1c1c7; assay: Induction of human NQO1 gene expression in mouse Hepa-1c1c7 cells co-transfected with pGL3-ARE at 25 uM after 24 hrs by luciferase reporter gene assay; format: functional, cell-based
Outline: (§1)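 Hepa1c1c7 cells at about 50% confluency co-transfected with pGL3-ARE firefly luciferase (human NQO1 ARE) and pRL-CMV Renilla as transfection control. After 24 h, cells exposed to compound (10 or 25 µM). Dual luciferase read-out expressed as fold over control; mean ± SD of 3 independent transfections, t-test.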

[4] = Induction of NQO1 activity in mouse Hepa-1c1c7 cells at 5 uM after 48 hrs relative to control
[5] = Cytotoxicity against mouse Hepa-1c1c7 cells assessed as cell survival at 5 uM after 48 hrs by MTT assay; format: cell-based; settings: read-out: Activity
Outline: (§2)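 MTT (0.5 mg/ml) added for 3 h at 37 °C, formazan dissolved in DMSO and read at 590 nm. Survival (%) = (A treated − A blank)/(A untreated − A blank) × 100.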

[6] = system: Hepa-1c1c7; assay: Induction of human NQO1 gene expression in mouse Hepa-1c1c7 cells co-transfected with pGL3-ARE at 10 to 25 uM after 24 hrs by luciferase reporter gene assay; format: functional, cell-based; outline: as §1
[7] = target: T1, CYP1A1 (Mus musculus, UniProt P30561); assay: Induction of Ah receptor in mouse Hepa-1c1c7 cells assessed as induction of CYP1A1 activity at 10 uM after 48 hrs by EROD assay relative to control; format: cell-based; settings: probe ethoxyresorufin (EROD), read-out: FC
T1 sequence (P30561 whole entry): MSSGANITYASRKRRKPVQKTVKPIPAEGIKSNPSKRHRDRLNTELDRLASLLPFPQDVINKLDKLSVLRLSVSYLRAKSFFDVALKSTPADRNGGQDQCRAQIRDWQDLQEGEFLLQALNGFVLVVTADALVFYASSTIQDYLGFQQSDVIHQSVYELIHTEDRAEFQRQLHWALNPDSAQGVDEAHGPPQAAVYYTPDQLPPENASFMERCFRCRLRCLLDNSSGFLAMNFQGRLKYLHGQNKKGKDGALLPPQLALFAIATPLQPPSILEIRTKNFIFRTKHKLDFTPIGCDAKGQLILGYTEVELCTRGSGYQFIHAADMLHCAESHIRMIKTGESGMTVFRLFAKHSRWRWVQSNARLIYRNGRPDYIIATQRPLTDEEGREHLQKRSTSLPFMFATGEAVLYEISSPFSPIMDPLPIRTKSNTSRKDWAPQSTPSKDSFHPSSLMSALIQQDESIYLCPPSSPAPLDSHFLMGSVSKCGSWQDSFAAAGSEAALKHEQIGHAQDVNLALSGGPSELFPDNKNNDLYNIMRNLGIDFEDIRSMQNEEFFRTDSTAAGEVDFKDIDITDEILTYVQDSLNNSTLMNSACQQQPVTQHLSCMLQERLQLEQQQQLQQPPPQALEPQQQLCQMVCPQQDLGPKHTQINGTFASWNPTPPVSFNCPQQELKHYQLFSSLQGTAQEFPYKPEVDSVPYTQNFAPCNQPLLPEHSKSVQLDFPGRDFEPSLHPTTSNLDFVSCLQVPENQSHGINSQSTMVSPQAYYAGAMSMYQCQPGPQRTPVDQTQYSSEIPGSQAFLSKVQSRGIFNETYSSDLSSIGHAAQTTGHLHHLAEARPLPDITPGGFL
Outline: (§3)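 Hepa1c1c7 cells at 10⁴/well grown 24 h, then given compound at one fixed concentration for 48 h. After a PBS wash, cells incubated 40 min at 37 °C with 5 µM 7-ethoxyresorufin plus 2 mM salicylamide. Resorufin fluorescence read at ex 530/em 590 nm. Fold induction = (F cells+compound − F blank)/(F control − F blank); mean ± SD, n = 3.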

[8] = Upregulation of TrxR protein expression in mouse Hepa-1c1c7 cells at 10 uM after 24 hrs by Western blotting relative to control; format: functional, cell-based
Outline: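 Hepa1c1c7 cells exposed to compound at 10 µM for 24 h. Digitonin/EDTA lysates (50 µg protein) separated on 15% SDS-PAGE, blotted to nitrocellulose and probed with anti-TrxR antibody. Band intensity compared with untreated control; representative of 3 experiments.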

[9] = system: Hepa-1c1c7; assay: Induction of TrxR activity in mouse Hepa-1c1c7 cells at 10 uM after 24 hrs; format: cell-based
Outline: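 Hepa1c1c7 cells treated with compound at 10 µM for 24 h. Digitonin/EDTA lysate (25 µg) incubated 20 min at 37 °C with 85 mM HEPES pH 7.6, 0.3 mM insulin, 660 µM NADPH, 2.5 mM EDTA and 5 µM human thioredoxin. Reaction quenched with DTNB in guanidine; A412 read, minus no-thioredoxin background. Fold versus control, mean ± SEM, n = 3.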

[10] = Cytotoxicity against mouse Hepa-1c1c7 cells assessed as cell survival at 25 uM after 48 hrs by MTT assay; format: cell-based; settings: read-out: Activity; outline: as §2
[11] = Induction of NQO1 activity in mouse Hepa-1c1c7 cells at 25 uM after 48 hrs relative to control
[12] = target: T1, CYP1A1; assay: Induction of Ah receptor in mouse Hepa-1c1c7 cells assessed as induction of CYP1A1 activity at 5 uM after 48 hrs by EROD assay relative to control; format: cell-based; settings: probe ethoxyresorufin (EROD), read-out: FC; outline: as §3
[13] = target: NAD(P)H dehydrogenase [quinone] 1 (Homo sapiens) (UniProt P15559); assay: Induction of […] NQO1 activity in mutant mouse BPrc1 cells assessed as concentration require for 2 fold induction after 48 hrs; format: cell-based
Outline: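 Mutant Hepa1c1c7 line (Bp^rc1, defective Ah-receptor pathway) seeded at 10⁴ cells/well for 24 h, then exposed to compound for 48 h; final DMSO ≤0.5%. Cells lysed with 0.8% digitonin/2 mM EDTA. NQO1 read by menadione-driven MTT reduction (NADP, glucose-6-phosphate regenerating system, FAD, pH 7.4), stopped after 5 min with dicoumarol, A590. Activity taken relative to blank and control wells; CD = concentration doubling basal activity; mean ± SD of 3 determinations.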

[14] = target: T2, Aryl hydrocarbon receptor (Mus musculus, UniProt P30561); assay: (§4) Induction of Ah receptor in mouse Hepa-1c1c7 cells assessed as induction of CYP1A1 activity at 1 uM after 48 hrs by EROD assay relative to control; format: cell-based; settings: hepa-1c1c7, 48 h, 1 µM; outline: as §3
T2 sequence (P30561 whole entry): T1 sequence (P30561 whole entry)

[15] = target: T1, CYP1A1; assay: as §4; format: cell-based; settings: Hepa-1c1c7 cells, probe ethoxyresorufin (EROD), read-out: FC; outline: as §3
[16] = Induction of NQO1 activity in mouse Hepa-1c1c7 cells at 1 uM after 48 hrs relative to control
[17] = system: Hepa-1c1c7; assay: Increase of Nrf2 protein level in mouse Hepa-1c1c7 cells at 10 uM for 6 hrs Western blotting relative to control

Sequence of NAD(P)H dehydrogenase [quinone] 1 (Homo sapiens) (P15559 whole entry): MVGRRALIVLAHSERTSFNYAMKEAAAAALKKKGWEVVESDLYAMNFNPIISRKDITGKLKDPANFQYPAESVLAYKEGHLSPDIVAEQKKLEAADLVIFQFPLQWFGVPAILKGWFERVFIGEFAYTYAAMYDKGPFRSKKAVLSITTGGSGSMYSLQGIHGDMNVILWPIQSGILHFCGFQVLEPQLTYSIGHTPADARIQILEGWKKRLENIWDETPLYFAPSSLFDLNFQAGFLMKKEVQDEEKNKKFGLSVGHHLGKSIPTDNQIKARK

SMILES	Activity [1]	Activity [2]	fold change (FC) [4]	viability at 48 h, 5 µM [5] [%]	Activity [6]	fold induction at 48 h, 10 µM [7]	further results
O=C1/C(=C/c2ccccc2O)Oc2cc(O)cc(O)c21	Active	Active	2.92	102	Active	1.1	Activity [3]: Active
COc1cc(OC)c2c(c1)O/C(=C\c1ccccc1O)C2=O	Active	Active	5.28	102	Active	1.87	Activity [8]: Active
O=C1/C(=C/c2ccccc2O)Oc2ccccc21			1.41	110	inactive		Activity [9]: inactive; viability at 48 h, 25 µM [10]: 102%; fold change (FC) [11]: 1.61; fold induction at 48 h, 5 µM [12]: 1.4
C[S+]([O-])CCCCN=C=S (stereo unspecified) [SULFORAPHANE]	Active				inactive		Activity [13]: inactive; Activity [14]: 0.92
COc1cc(OC)c2c(c1)O/C(=C\c1ccccc1)C2=O	Active	Active	7.7	93	Active	2.04	Activity [8]: Active
COc1cc(OC)c2c(c1)O/C(=C\c1ccccc1OC)C2=O				82			fold induction at 48 h, 1 µM [15]: 1.56; fold change (FC) [16]: 2.21
CC(C)C[C@@H](C=O)NC(=O)[C@H](CC(C)C)NC(=O)[C@H](CC(C)C)NC(=O)OCc1ccccc1 (Cbz-Leu-Leu-Leu-aldehyde)							Activity [17]: Active
